Marks after values point to notes of the source that are not given here.
Experiments:
[1] = biological target: T1, PfHsp90-NTD (Plasmodium falciparum, UniProt Q8IC05); test: Competition binding, FITC-geldanamycin fluorescence polarization assay, PfHsp90; details: read-out: FP inhibition % PfHsp90 [10 μM]
How it was run: (§1)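 Ni-affinity-purified Hsp90 N-terminal domain (PfHsp90-NTD or human Hsp90β-NTD, expressed in E. coli), 100 nM final, mixed with 5 nM FITC-geldanamycin. FP read at 480 nm excitation and 535 nm emission, converted to percent bound FITC-GDA versus the DMSO control.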

[2] = biological target: T1, PfHsp90-NTD; test: Equilibrium binding kinetics by MP-SPR
How it was run: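 PfHsp90-NTD (20 μg/mL) was immobilised by amine coupling on a carboxymethyl dextran gold chip for multiparametric SPR. Running buffer was PBS with 0.005% Tween 20 and 20 mM EDTA, pH 7.4. Test compound (0–2000/5000 nM) was injected at 50 μL/min, with association for 1 min and dissociation for 9 min at room temperature. Signals were subtracted against a protein-free reference channel and buffer blanks.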

[3] = biological target: human Hsp90β-NTD (Homo sapiens, UniProt P08238); format: binding; details: 10 μM compound, FITC-GDA displacement
How it was run: as §1

T1 sequence (Q8IC05 1-215): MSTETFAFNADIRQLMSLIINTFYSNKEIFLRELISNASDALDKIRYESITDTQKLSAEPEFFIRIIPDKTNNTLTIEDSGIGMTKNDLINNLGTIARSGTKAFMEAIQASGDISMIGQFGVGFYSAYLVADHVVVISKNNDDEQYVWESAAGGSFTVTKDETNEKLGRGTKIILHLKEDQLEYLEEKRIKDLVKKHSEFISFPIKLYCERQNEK
human Hsp90β-NTD, sequence (P08238 1-226): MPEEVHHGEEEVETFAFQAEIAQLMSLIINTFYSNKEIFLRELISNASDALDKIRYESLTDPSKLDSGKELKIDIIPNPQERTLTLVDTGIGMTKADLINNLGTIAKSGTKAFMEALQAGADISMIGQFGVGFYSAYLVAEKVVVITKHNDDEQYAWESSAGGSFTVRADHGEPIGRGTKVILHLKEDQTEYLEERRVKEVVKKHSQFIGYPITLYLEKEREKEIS

For `COc1ccc2c(c1)[nH]c1c(C)nccc12` [harmine], the inhibition at 10 µM [1] was 7 ± 6%, the Kd ([2]; KD, Kd/Ka) was 1820 ± 100 nM and the Ka ([2]; association) was 17.6 ± 14.9 1/Ms (×10^3). The Kd ([2]; dissociation rate) was 3.20 ± 4.8 1/s (×10^–6) and the “FP inhibition% human Hsp90 [10 μM]” value [3] was “no inhibition”.

Reference: PMC10586269 (ACS Omega, 2023)
